In ChEMBL document CHEMBL1154824, “Synthesis and biological activity of derivatives of the marine quinone avarone” (Eur J Med Chem, 2010):
Converted amounts (≈) assume the structure as drawn. The source made the active and inactive calls. The calls are words filed in the database; no cut-off is given here.

Experiments:
MOLT-4 = experiment: Cytotoxicity against human MOLT4 cells after 48 hrs by sulforhodamine B assay; type: functional; details: MOLT-4, 48 h
How it was run: (§1)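 Tested at NIH-NCI against the 60 human tumor cell line panel. Each line was exposed to at least five concentrations for 48 h. Growth and survival were read by the sulforhodamine test.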

[1] = Cytotoxicity against human T4 lymphocytes
[2] = tested on: Human immunodeficiency virus; experiment: Antiviral activity against HIV infected in human T4 lymphocytes assessed as protection from HIV-induced cytopathogenicity at 2 uM; type: functional
K562 [3] = experiment: Cytotoxicity against human K562 cells after 48 hrs by sulforhodamine B assay; type: functional; details: K562, 48 h; how it was run: as §1
CCRF-CEM = experiment: Cytotoxicity against human CCRF-CEM cells after 48 hrs by sulforhodamine B assay; type: functional; how it was run: as §1
[4] = Cytotoxicity against human Fem-X cells assessed as decrease in total cellular protein by kenacid blue R binding method; type: functional, cell-based
HOP-92 = experiment: Cytotoxicity against human HOP92 cells after 48 hrs by sulforhodamine B assay; type: functional; details: HOP-92, 48 h; how it was run: as §1
Artemia salina = experiment: Toxicity against freshly hatched nauplii of brine shrimp after 24 hrs; type: organism-based; details: in vivo
HeLa = experiment: Cytotoxicity against human HeLa cells assessed as decrease in total cellular protein by kenacid blue R binding method; type: functional, cell-based
NCI-H23 = experiment: Cytotoxicity against human NCI-H23 cells after 48 hrs by sulforhodamine B assay; type: functional; details: NCI-H23, 48 h; how it was run: as §1
LOX IMVI = experiment: Cytotoxicity against human LOXIMVI cells after 48 hrs by sulforhodamine B assay; type: functional; how it was run: as §1
T47D = experiment: Cytotoxicity against human T47D cells after 48 hrs by sulforhodamine B assay; type: functional; how it was run: as §1
[5] = Cytotoxicity against human prostate cancer cells after 48 hrs by sulforhodamine B assay; type: functional; details: Cancer cell lines; how it was run: as §1
MCF7 = experiment: Cytotoxicity against human MCF7 cells after 48 hrs by sulforhodamine B assay; type: functional; details: MCF7, 48 h; how it was run: as §1
Escherichia coli = experiment: Antibacterial activity against Escherichia coli ATCC 35218 by serial dilution method; type: functional
[6] = Cytotoxicity against human colon cancer cells after 48 hrs by sulforhodamine B assay; type: functional; details: Cancer cell lines; how it was run: as §1
PBMC [7] = experiment: Cytotoxicity against human PBMC cells by MTT assay; type: cell-based
PBMC [8] = experiment: Cytotoxicity against human phytohemagglutininin-stimulated PBMC cells assessed as growth inhibition by MTT assay; type: cell-based
IGROV-1 = experiment: Cytotoxicity against human IGROV1 cells after 48 hrs by sulforhodamine B assay; type: functional; details: IGROV-1, 48 h; how it was run: as §1
Staphylococcus aureus = experiment: Antibacterial activity against Staphylococcus aureus ATCC 25923 by serial dilution method; type: functional
K562 [9] = experiment: Cytotoxicity against human K562 cells by MTT assay; type: functional, cell-based
RPMI-8226 = experiment: Cytotoxicity against human RPMI8226 cells after 48 hrs by sulforhodamine B assay; type: functional; details: RPMI-8226, 48 h; how it was run: as §1
[10] = Cytotoxicity against human CNS cancer cells after 48 hrs by sulforhodamine B assay; type: functional; details: Cancer cell lines; how it was run: as §1
MDA-MB-435 = experiment: Cytotoxicity against human MDA-MB-435 cells after 48 hrs by sulforhodamine B assay; type: functional; details: MDA-MB-435, 48 h; how it was run: as §1
SK-MEL-2 = experiment: Cytotoxicity against human SK-MEL-2 cells after 48 hrs by sulforhodamine B assay; type: functional; details: SK-MEL-2, 48 h; how it was run: as §1
RXF 393 = experiment: Cytotoxicity against human RXF393 cells after 48 hrs by sulforhodamine B assay; type: functional; details: RXF 393, 48 h; how it was run: as §1

CC1=CCC[C@H]2[C@](C)(CC3=CC(=O)C(Sc4ccccc4)=CC3=O)[C@@H](C)CC[C@]12C
GI50 (MOLT-4): 2.57 µM | Activity [1]: Toxic | Activity [2]: 12.5% | GI50 (K562 [3]): 19.5 µM | GI50 (CCRF-CEM): 3.89 µM | IC50 [4]: 42.5 µM | GI50 (HOP-92): 17 µM | LC50 (Artemia salina): 30.21 ppm | IC50 (HeLa): 45 µM | GI50 (NCI-H23): 14.8 µM | GI50 (LOX IMVI): 13.5 µM | GI50 (T47D): 20.4 µM | GI50 [5]: > 10 µM | GI50 (MCF7): 22.4 µM | MIC (Escherichia coli): inactive | GI50 [6]: > 10 µM | IC50 (PBMC [7]): 9.9 µM | IC50 (PBMC [8]): 11.2 µM | GI50 (IGROV-1): 16.2 µM | MIC (Staphylococcus aureus): 12.5 µg/mL (≈ 29.7 µM) | IC50 (K562 [9]): 15.2 µM | GI50 (RPMI-8226): 20.4 µM | GI50 [10]: > 10 µM | GI50 (MDA-MB-435): 17 µM | GI50 (SK-MEL-2): 20 µM | GI50 (RXF 393): 16.2 µM

COC1=CC(=O)C=C(C[C@]2(C)[C@@H](C)CC[C@]3(C)C(C)=CCC[C@@H]23)C1=O
IC50 [4]: 9.8 µM | LC50 (Artemia salina): 0.02 ppm | IC50 (HeLa): 13.3 µM | MIC (Escherichia coli): 50 µg/mL (≈ 146 µM) | IC50 (PBMC [7]): 5.9 µM | IC50 (PBMC [8]): 5.5 µM | MIC (Staphylococcus aureus): 25 µg/mL (≈ 73 µM) | IC50 (K562 [9]): 2.1 µM

CCCCCCCCSC1=CC(=O)C(C[C@]2(C)[C@@H](C)CC[C@]3(C)C(C)=CCC[C@@H]23)=CC1=O
IC50 [4]: > 100 µM | LC50 (Artemia salina): Not Active | IC50 (HeLa): > 100 µM | MIC (Escherichia coli): 25 µg/mL (≈ 54.7 µM) | MIC (Staphylococcus aureus): inactive | IC50 (K562 [9]): > 100 µM

CC1=CCC[C@H]2[C@](C)(CC3=CC(=O)C(SCC(C)C)=CC3=O)[C@@H](C)CC[C@]12C
GI50 (MOLT-4): 2.29 µM | Activity [1]: Toxic | Activity [2]: 28.5% | GI50 (K562 [3]): 4.47 µM | GI50 (CCRF-CEM): 1.35 µM | IC50 [4]: 89.5 µM | GI50 (HOP-92): 4.79 µM | LC50 (Artemia salina): 0.17 ppm | IC50 (HeLa): 98 µM | GI50 (NCI-H23): 5.5 µM | GI50 (LOX IMVI): 4.07 µM | GI50 (T47D): 2.63 µM | GI50 [5]: > 10 µM | GI50 (MCF7): 7.24 µM | MIC (Escherichia coli): 25 µg/mL (≈ 62.4 µM) | GI50 [6]: > 10 µM | GI50 (IGROV-1): 10 µM | MIC (Staphylococcus aureus): 50 µg/mL (≈ 125 µM) | IC50 (K562 [9]): 39 µM | GI50 (RPMI-8226): 3.8 µM | GI50 [10]: > 10 µM | GI50 (MDA-MB-435): 15.5 µM | GI50 (SK-MEL-2): 20.9 µM | GI50 (RXF 393): 6.76 µM

C[C@H]1c2cccc(O)c2C(=O)C2=C(O)[C@]3(O)C(=O)C(C(N)=O)=C(O)[C@@H](N(C)C)[C@@H]3[C@@H](O)[C@@H]21.O [DOXYCYCLINE]
MIC (Escherichia coli): 2 µg/mL | MIC (Staphylococcus aureus): 4 µg/mL

CC1=CCC[C@H]2[C@](C)(CC3=CC(=O)C4=C(SCCS4)C3=O)[C@@H](C)CC[C@]12C
GI50 (MOLT-4): 21.4 µM | GI50 (K562 [3]): 20 µM | GI50 (CCRF-CEM): 11 µM | IC50 [4]: 75 µM | GI50 (HOP-92): 31.6 µM | LC50 (Artemia salina): 2045 ppm | IC50 (HeLa): > 100 µM | GI50 (NCI-H23): 13.2 µM | GI50 (LOX IMVI): 11.2 µM | GI50 (T47D): > 100 µM | GI50 [5]: > 10 µM | GI50 (MCF7): 20.4 µM | MIC (Escherichia coli): 100 µg/mL (≈ 248 µM) | GI50 [6]: > 10 µM | GI50 (IGROV-1): 32.4 µM | MIC (Staphylococcus aureus): inactive | IC50 (K562 [9]): 91 µM | GI50 (RPMI-8226): 14.1 µM | GI50 [10]: > 10 µM | GI50 (MDA-MB-435): 8.13 µM | GI50 (SK-MEL-2): 1.7 µM | GI50 (RXF 393): 18.6 µM

CCCCSC1=CC(=O)C(C[C@]2(C)[C@@H](C)CC[C@]3(C)C(C)=CCC[C@@H]23)=CC1=O
IC50 [4]: 24.4 µM | LC50 (Artemia salina): 0.92 ppm | IC50 (HeLa): 25.1 µM | MIC (Escherichia coli): inactive | MIC (Staphylococcus aureus): 25 µg/mL (≈ 62.4 µM) | IC50 (K562 [9]): 12.5 µM

CC1CCC[C@H]2[C@](C)(CC3=CC(=O)C(Cl)=CC3=O)[C@@H](C)CC[C@]12C (stereo not given in full)
IC50 [4]: 32.2 µM | LC50 (Artemia salina): 0.65 ppm | IC50 (HeLa): 34.1 µM | MIC (Escherichia coli): 25 µg/mL (≈ 71.7 µM) | MIC (Staphylococcus aureus): 50 µg/mL (≈ 143 µM) | IC50 (K562 [9]): 11.2 µM

CNC1=CC(=O)C(C[C@]2(C)[C@@H](C)CC[C@]3(C)C(C)=CCC[C@@H]23)=CC1=O
IC50 [4]: 2.4 µM | LC50 (Artemia salina): 0.34 ppm | IC50 (HeLa): 12.6 µM | MIC (Escherichia coli): inactive | IC50 (PBMC [7]): > 100 µM | IC50 (PBMC [8]): > 100 µM | MIC (Staphylococcus aureus): inactive | IC50 (K562 [9]): 9.3 µM

CC1=CCC[C@H]2[C@](C)(CC3=CC(=O)C=CC3=O)[C@@H](C)CC[C@]12C [AVARONE]
IC50 [4]: 23.9 µM | LC50 (Artemia salina): 0.14 ppm | IC50 (HeLa): 26.8 µM | MIC (Escherichia coli): 25 µg/mL (≈ 80 µM) | IC50 (PBMC [7]): 4.8 µM | IC50 (PBMC [8]): 4.5 µM | MIC (Staphylococcus aureus): 6.25 µg/mL (≈ 20 µM) | IC50 (K562 [9]): 4.9 µM

CC1=CCC[C@H]2[C@](C)(CC3=CC(=O)C(SC(C)C)=CC3=O)[C@@H](C)CC[C@]12C
IC50 [4]: 86 µM | LC50 (Artemia salina): 0.44 ppm | IC50 (HeLa): 67 µM | MIC (Escherichia coli): inactive | MIC (Staphylococcus aureus): inactive | IC50 (K562 [9]): 47.5 µM

CC1=CCC[C@H]2[C@](C)(CC3=CC(=O)C=C(Sc4ccccc4)C3=O)[C@@H](C)CC[C@]12C
IC50 [4]: 41.5 µM | LC50 (Artemia salina): 32.33 ppm | IC50 (HeLa): 54.8 µM | MIC (Escherichia coli): inactive | MIC (Staphylococcus aureus): 12.5 µg/mL (≈ 29.7 µM) | IC50 (K562 [9]): 17.4 µM

CCCSC1=CC(=O)C(C[C@]2(C)[C@@H](C)CC[C@]3(C)C(C)=CCC[C@@H]23)=CC1=O
IC50 [4]: 89.5 µM | LC50 (Artemia salina): 0.2 ppm | IC50 (HeLa): 97 µM | MIC (Escherichia coli): inactive | MIC (Staphylococcus aureus): 50 µg/mL (≈ 129 µM) | IC50 (K562 [9]): 45.5 µM

CC1=CCC[C@H]2[C@](C)(CC3=CC(=O)C(SC(C)(C)C)=CC3=O)[C@@H](C)CC[C@]12C
IC50 [4]: 38 µM | LC50 (Artemia salina): 0.89 ppm | IC50 (HeLa): 37 µM | MIC (Escherichia coli): inactive | IC50 (PBMC [7]): 21.7 µM | IC50 (PBMC [8]): 20.8 µM | MIC (Staphylococcus aureus): 50 µg/mL (≈ 125 µM) | IC50 (K562 [9]): 25.7 µM

CC1=CCC[C@H]2[C@](C)(Cc3cc(O)ccc3O)[C@@H](C)CC[C@]12C [AVAROL]
IC50 [4]: 21.7 µM | LC50 (Artemia salina): 0.18 ppm | IC50 (HeLa): 19.7 µM | MIC (Escherichia coli): inactive | IC50 (PBMC [7]): 3 µM | IC50 (PBMC [8]): 3.2 µM | MIC (Staphylococcus aureus): 12.5 µg/mL (≈ 39.7 µM) | IC50 (K562 [9]): 7.3 µM
